Data as given in ChEMBL document CHEMBL1153736, “Application of ring-closing metathesis macrocyclization to the development of Tsg101-binding antagonists” (Bioorg Med Chem Lett, 2010).
Numbered stars: 1 amine (or outer) side, 2 acyl side, 3 side chain; on linkers, the order of the positions; unused ones are H or OH. Bridge positions count the residues as written; N and C are the ends. Square brackets hold non-standard residues; d marks the D form. Peptide text beside a SMILES is read from it. * marks the point of attachment. Fluorescein(5-NHCS) = O=C1OC2(c3ccc(O)cc3Oc3cc(O)ccc32)c2cc(NC(=S)*)ccc21; Gly(N-but-3-enyl) = O=C(CN(CCC=[*:3])[*:1])[*:2]; X3 = O=C(CN(CCCCCCC=[*:3])[*:1])[*:2]; N(7-octenyl)Gly = C=CCCCCCCNCC(=O)O; Ava = NCCCCC(=O)O

Columns and labels:
HeLa = experiment: Cellular uptake in human HeLa cells assessed as fluorescence intensity by FACS analysis relative to control; type: ADME, cell-based; conditions: in the assay text read “fluorescence microscopy” for “FACS analysis”
Summary of the method: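 Uptake of FITC-tagged peptide-peptoid hybrids was measured by fluorescence microscopy. The value is the average fluorescence intensity of treated cells, quantified from at least 20 cells taken from 4–6 fields, each field holding about 5 cells.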

[1] = target: T1, Tumor susceptibility gene 101 protein (Homo sapiens, UniProt Q99816); experiment: Binding affinity to ubiquitin E2 variant domain of human Tsg101 by fluorescent anisotropy
T1 sequence (Q99816 whole entry): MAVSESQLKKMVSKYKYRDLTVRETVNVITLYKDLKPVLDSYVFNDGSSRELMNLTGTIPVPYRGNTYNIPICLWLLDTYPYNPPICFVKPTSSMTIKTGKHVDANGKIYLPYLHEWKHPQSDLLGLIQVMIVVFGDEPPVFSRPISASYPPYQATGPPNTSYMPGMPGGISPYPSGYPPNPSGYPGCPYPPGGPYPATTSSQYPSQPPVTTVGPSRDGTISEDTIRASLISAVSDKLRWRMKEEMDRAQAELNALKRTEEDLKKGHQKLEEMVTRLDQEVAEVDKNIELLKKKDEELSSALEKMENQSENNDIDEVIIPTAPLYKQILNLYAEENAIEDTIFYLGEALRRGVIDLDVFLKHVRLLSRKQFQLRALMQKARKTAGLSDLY

| Compound | Drug uptake (HeLa) | Kd [1] |
| --- | --- | --- |
| C[C@@H]1NC(=O)[C@H]([C@@H](C)O)NC(=O)[C@@H]2CCCN2C(=O)[C@H](CCC(=O)O)NC(=O)CN(C(=O)CCCCNC(=S)Nc2ccc3c(c2)C2(OC3=O)c3ccc(O)cc3Oc3cc(O)ccc32)CCCCCC/C=C\CCCCCCN(CC(N)=O)C(=O)[C@H](CCC(=O)O)NC(=O)[C@@H]2CCCN2C(=O)[C@@H]2CCCN2C1=O | 328% |  |
| C[C@@H]1NC(=O)[C@H]([C@@H](C)O)NC(=O)[C@@H]2CCCN2C(=O)CN(C(=O)[C@@H]2CCCN2C(=O)CCCCNC(=S)Nc2ccc3c(c2)C2(OC3=O)c3ccc(O)cc3Oc3cc(O)ccc32)CC/C=C\CCCCCCN(CC(N)=O)C(=O)[C@H](CCC(=O)O)NC(=O)[C@@H]2CCCN2C(=O)[C@@H]2CCCN2C1=O | 77% |  |
| C[C@@H]1NC(=O)[C@H]([C@@H](C)O)NC(=O)[C@@H]2CCCN2C(=O)CN(C(=O)[C@@H]2CCCN2C(=O)CCCCNC(=S)Nc2ccc3c(c2)C2(OC3=O)c3ccc(O)cc3Oc3cc(O)ccc32)CCCCCC/C=C\CCCCCCN(CC(N)=O)C(=O)[C@H](CCC(=O)O)NC(=O)[C@@H]2CCCN2C(=O)[C@@H]2CCCN2C1=O | 199% |  |
| C=CCN(CC(N)=O)C(=O)[C@H](CCC(=O)O)NC(=O)[C@@H]1CCCN1C(=O)[C@@H]1CCCN1C(=O)[C@H](C)NC(=O)[C@@H](NC(=O)[C@@H]1CCCN1C(=O)CN(CC=C)C(=O)[C@@H]1CCCN1C(=O)CCCCNC(=S)Nc1ccc2c(c1)C1(OC2=O)c2ccc(O)cc2Oc2cc(O)ccc21)[C@@H](C)O | 98% |  |
| C[C@@H]1NC(=O)[C@H]([C@@H](C)O)NC(=O)[C@@H]2CCCN2C(=O)[C@H](CCC(=O)O)NC(=O)CN(C(=O)CCCCNC(=S)Nc2ccc3c(c2)C2(OC3=O)c3ccc(O)cc3Oc3cc(O)ccc32)CCC/C=C\CN(CC(N)=O)C(=O)[C@H](CCC(=O)O)NC(=O)[C@@H]2CCCN2C(=O)[C@@H]2CCCN2C1=O |  | > 500 µM |
| C[C@@H]1NC(=O)[C@H]([C@@H](C)O)NC(=O)[C@@H]2CCCN2C(=O)[C@H](CCC(=O)O)NC(=O)CN(C(=O)CCCCNC(=S)Nc2ccc3c(c2)C2(OC3=O)c3ccc(O)cc3Oc3cc(O)ccc32)CC/C=C\CCCCCCN(CC(N)=O)C(=O)[C@H](CCC(=O)O)NC(=O)[C@@H]2CCCN2C(=O)[C@@H]2CCCN2C1=O | 100% |  |
| C=CCCCCCCN(CC(=O)N[C@@H](CCC(=O)O)C(=O)N1CCC[C@H]1C(=O)N[C@H](C(=O)N[C@@H](C)C(=O)N1CCC[C@H]1C(=O)N1CCC[C@H]1C(=O)N[C@@H](CCC(=O)O)C(=O)N(CCCCCCC=C)CC(N)=O)[C@@H](C)O)C(=O)CCCCNC(=S)Nc1ccc2c(c1)C1(OC2=O)c2ccc(O)cc2Oc2cc(O)ccc21 | 35% |  |
| C=CCCCCCCN(CC(N)=O)C(=O)[C@H](CCC(=O)O)NC(=O)[C@@H]1CCCN1C(=O)[C@@H]1CCCN1C(=O)[C@H](C)NC(=O)[C@@H](NC(=O)[C@@H]1CCCN1C(=O)CN(CCCCCCC=C)C(=O)[C@@H]1CCCN1C(=O)CCCCNC(=S)Nc1ccc2c(c1)C1(OC2=O)c2ccc(O)cc2Oc2cc(O)ccc21)[C@@H](C)O | 42% |  |
| C[C@@H]1NC(=O)[C@H]([C@@H](C)O)NC(=O)[C@@H]2CCCN2C(=O)[C@H](CCC(=O)O)NC(=O)CN(C(=O)CCCCNC(=S)Nc2ccc3c(c2)C2(OC3=O)c3ccc(O)cc3Oc3cc(O)ccc32)CCCCC/C=C\CN(CC(N)=O)C(=O)[C@H](CCC(=O)O)NC(=O)[C@@H]2CCCN2C(=O)[C@@H]2CCCN2C1=O |  | > 500 µM |
| C[C@@H]1NC(=O)[C@H]([C@@H](C)O)NC(=O)[C@@H]2CCCN2C(=O)CN(C(=O)[C@@H]2CCCN2C(=O)CCCCNC(=S)Nc2ccc3c(c2)C2(OC3=O)c3ccc(O)cc3Oc3cc(O)ccc32)CCCCC=CCN(CC(N)=O)C(=O)[C@H](CCC(=O)O)NC(=O)[C@@H]2CCCN2C(=O)[C@@H]2CCCN2C1=O |  | 108 µM |
| C[C@@H]1NC(=O)[C@H]([C@@H](C)O)NC(=O)[C@@H]2CCCN2C(=O)[C@H](CCC(=O)O)NC(=O)CN(C(=O)CCCCNC(=S)Nc2ccc3c(c2)C2(OC3=O)c3ccc(O)cc3Oc3cc(O)ccc32)CCCC/C=C\CN(CC(N)=O)C(=O)[C@H](CCC(=O)O)NC(=O)[C@@H]2CCCN2C(=O)[C@@H]2CCCN2C1=O |  | > 500 µM |
| C[C@@H]1NC(=O)[C@H]([C@@H](C)O)NC(=O)[C@@H]2CCCN2C(=O)[C@H](CCC(=O)O)NC(=O)CN(C(=O)CCCCNC(=S)Nc2ccc3c(c2)C2(OC3=O)c3ccc(O)cc3Oc3cc(O)ccc32)CCC/C=C\CCCCCCN(CC(N)=O)C(=O)[C@H](CCC(=O)O)NC(=O)[C@@H]2CCCN2C(=O)[C@@H]2CCCN2C1=O |  | 106 µM |
| C=CCN(CC(=O)N[C@@H](CCC(=O)O)C(=O)N1CCC[C@H]1C(=O)N[C@H](C(=O)N[C@@H](C)C(=O)N1CCC[C@H]1C(=O)N1CCC[C@H]1C(=O)N[C@@H](CCC(=O)O)C(=O)N(CC=C)CC(N)=O)[C@@H](C)O)C(=O)CCCCNC(=S)Nc1ccc2c(c1)C1(OC2=O)c2ccc(O)cc2Oc2cc(O)ccc21 (stereo in doubt; 1'-(1,1)) | 74% |  |
| C[C@@H]1NC(=O)[C@H]([C@@H](C)O)NC(=O)[C@@H]2CCCN2C(=O)CN(C(=O)[C@@H]2CCCN2C(=O)CCCCNC(=S)Nc2ccc3c(c2)C2(OC3=O)c3ccc(O)cc3Oc3cc(O)ccc32)CC/C=C/CCCCCCN(CC(=O)N[C@@H](CCC(=O)O)C(N)=O)C(=O)[C@@H]2CCCN2C(=O)[C@@H]2CCCN2C1=O ({Fluorescein(5-NHCS)-Ava}-P[Gly(N-but-3-enyl)]PTAPP[X3]E-NH2; staple (E) 2-8) | 76% |  |
| C=CCCCCCCN(CC(=O)N1CCC[C@H]1C(=O)N[C@H](C(=O)N[C@@H](C)C(=O)N1CCC[C@H]1C(=O)N1CCC[C@H]1C(=O)N(CCCCCCC=C)CC(=O)N[C@@H](CCC(=O)O)C(N)=O)[C@@H](C)O)C(=O)[C@@H]1CCCN1C(=O)CCCCNC(=S)Nc1ccc2c(c1)C1(OC2=O)c2ccc(O)cc2Oc2cc(O)ccc21 ({Fluorescein(5-NHCS)-Ava}-P[N(7-octenyl)Gly]PTAPP[N(7-octenyl)Gly]E-NH2) | 45% |  |
| C[C@@H]1NC(=O)[C@H]([C@@H](C)O)NC(=O)[C@@H]2CCCN2C(=O)CN(C(=O)[C@@H]2CCCN2C(=O)CCCCNC(=S)Nc2ccc3c(c2)C2(OC3=O)c3ccc(O)cc3Oc3cc(O)ccc32)CCCCCC/C=C\CCCCCCN(CC(=O)N[C@@H](CCC(=O)O)C(N)=O)C(=O)[C@@H]2CCCN2C(=O)[C@@H]2CCCN2C1=O ({Fluorescein(5-NHCS)-Ava}-P[X3]PTAPP[X3]E-NH2; staple (Z) 2-8) | 200% |  |
| C[C@@H]1NC(=O)[C@H]([C@@H](C)O)NC(=O)[C@@H]2CCCN2C(=O)[C@H](CCC(=O)O)NC(=O)CN(C(=O)CCCCNC(=S)Nc2ccc3c(c2)C2(OC3=O)c3ccc(O)cc3Oc3cc(O)ccc32)CC/C=C/CCCCCCN(CC(=O)N[C@@H](CCC(=O)O)C(N)=O)C(=O)[C@@H]2CCCN2C(=O)[C@@H]2CCCN2C1=O ({Fluorescein(5-NHCS)-Ava}-[Gly(N-but-3-enyl)]EPTAPP[X3]E-NH2; staple (E) 1-8) | 100% |  |
| C=CCCCCCCN(CC(=O)N[C@@H](CCC(=O)O)C(=O)N1CCC[C@H]1C(=O)N[C@H](C(=O)N[C@@H](C)C(=O)N1CCC[C@H]1C(=O)N1CCC[C@H]1C(=O)N(CCCCCCC=C)CC(=O)N[C@@H](CCC(=O)O)C(N)=O)[C@@H](C)O)C(=O)CCCCNC(=S)Nc1ccc2c(c1)C1(OC2=O)c2ccc(O)cc2Oc2cc(O)ccc21 ({Fluorescein(5-NHCS)-Ava}-[N(7-octenyl)Gly]EPTAPP[N(7-octenyl)Gly]E-NH2) | 40% |  |
| H-PEPTAPPEE-OH | 74% |  |
